Common to all, as to assay type: functional, organism-based
Assay [1] relates to Paracentrotus lividus. In words: In vivo antiproliferative activity in sea urchin embryos assessed as cleavage alteration up to 4 uM measured after 2.5 to 5.5 hrs post fertilization. A digest of the protocol: (§1)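 Fertilized sea urchin eggs, cultured at room temperature in filtered seawater with paddle agitation (60 rpm), were exposed as a monolayer (up to 2000 embryos/mL) 8−20 min after fertilization to 2-fold serial dilutions. Compounds came from 10 mM DMSO stocks diluted 10-fold in 96% EtOH, with final DMSO ≤0.05% and EtOH ≤1%. Cleavage alteration was scored microscopically at 2.5−5.5 h post-fertilization. The threshold concentration is the lowest dose giving 100% alteration.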

Assay [2] relates to Paracentrotus lividus. In words: In vivo antiproliferative activity in sea urchin embryos assessed as cleavage alteration at 4 uM measured after 2.5 to 5.5 hrs post fertilization. Summed up: as §1
The test system of assay [3] is Paracentrotus lividus. In words: In vivo antiproliferative activity in sea urchin embryos assessed as cleavage alteration at 2 uM measured after 2.5 to 5.5 hrs post fertilization. Summed up: as §1
For assay [4], the system named is Paracentrotus lividus. In words: In vivo antiproliferative activity in sea urchin embryos assessed as cleavage alteration at 1 uM measured after 2.5 to 5.5 hrs post fertilization. Summed up: as §1

Active and inactive are the calls of the source.

`COc1ccc(-c2cccc3cc(OC)c4c(c23)OCO4)cc1`: the result in the assay on Paracentrotus lividus [1] was inactive. Regarding `COc1cc(-c2cccc3cc4c(cc23)OCO4)cc(OC)c1OC`, the outcome in the assay with Paracentrotus lividus [2] and in the assay with Paracentrotus lividus [3] was Active. Take `COc1ccc(C(=O)CC(O)Cc2ccc3c(c2)OCO3)cc1` (stereo not given): the result in the assay with Paracentrotus lividus [1] was inactive.

As for `COc1ccc(-c2cccc3cc4c(c(OC)c23)OCO4)cc1`, the outcome with Paracentrotus lividus [2] was Active. For `COc1ccc(C(=O)CC(O)Cc2cc(OC)c3c(c2)OCO3)cc1` (stereo not given), the outcome in the assay on Paracentrotus lividus [1] was inactive. `COc1ccc(-c2cccc3c(OC)c(OC)c(OC)c(OC)c23)cc1`: the result in the assay with Paracentrotus lividus [1] was inactive.

For `COc1ccc(-c2cccc3cc4c(cc23)OCO4)cc1`, the outcome with Paracentrotus lividus [1] was inactive. Take `COc1ccc(-c2cccc3c(OC)c4c(c(OC)c23)OCO4)cc1`: the outcome with Paracentrotus lividus [1] was inactive.

For the compound `COc1ccc(C2CC(O)Cc3c(OC)c4c(c(OC)c32)OCO4)cc1` (stereo not given), the outcome in the assay with Paracentrotus lividus [1] was inactive. As for `COc1ccc(-c2cccc3c(OC)c(OC)c4c(c23)OCO4)cc1`, the outcome in the assay with Paracentrotus lividus [2], in the assay on Paracentrotus lividus [4] and in the assay on Paracentrotus lividus [3] was Active. With `COc1ccc(C(N)CC(O)Cc2cc(OC)c3c(c2OC)OCO3)cc1` (stereo not given), the outcome in the assay on Paracentrotus lividus [1] was inactive.

For the compound `COc1ccc(C(O)CC(O)Cc2cc(OC)c3c(c2OC)OCO3)cc1` (stereo not given), the result in the assay on Paracentrotus lividus [3] was Active.

(Values after ChEMBL document CHEMBL4477161, “Facile Synthesis of Natural Alkoxynaphthalene Analogues from Plant Alkoxybenzenes” (J Nat Prod, 2016).)
